Laboratory results as given in ChEMBL document CHEMBL5038594, “Structural Fine-Tuning of Desmuramylpeptide NOD2 Agonists Defines Their In Vivo Adjuvant Activity” (J Med Chem, 2021).
Activity calls are given as the source filed them.

Assays:
[1] = test system: PBMC; experiment: Immunostimulatory activity in human PBMC cells assessed as increase in TNF-alpha production at 2 uM incubated for 18 hrs by flow cytometry analysis; assay type: functional, cell-based
In short: (§1)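 Human PBMCs from healthy donors, 1 × 10^6 cells/mL in RPMI 1640 with 10% FBS, treated with 2 μM compound or 0.1% DMSO, without or with LPS 10 ng/mL, for 18 h at 37 °C. Supernatant cytokines quantified by cytometric bead array (human inflammatory panel) on a flow cytometer against recombinant standards. Four independent donors. Repeated-measures one-way ANOVA with Dunnett.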

[2] = test system: PBMC; experiment: Immunostimulatory activity in human PBMC cells assessed as increase in IL-8 production at 2 uM incubated for 18 hrs by flow cytometry analysis; assay type: functional, cell-based; in short: as §1
[3] = test system: Mus musculus; experiment: Immuno-adjuvant activity in NIH/OlaHsd mouse assessed as increase in ovalbumin specific […] associated IgG2a production in sera at 0.15 micromol administered subcutaneously on day 1 and as booster dose on day 21 and 28 with ovalbumin loaded liposomes by ELISA; assay type: functional, organism-based; settings: dose 0.15 µmol, time 28.0 day
In short: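 Groups of 5 female NIH/OlaHsd mice, 2.0–2.5 months old, immunized with ovalbumin-loaded liposomes (10 μg ovalbumin per dose) containing 0.15 μmol adjuvant per dose. Liposomes were neutral (PC–cholesterol 7:5), anionic (PC–cholesterol–dicetylphosphate 7:5:1) or mannosylated (PC–cholesterol–mannose-PEG-PA 7:5:0.5). Serum ovalbumin-specific IgG, IgG1 and IgG2a measured 1 week after the second booster. Mean ± SEM.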

[4] = test system: Mus musculus; experiment: Immuno-adjuvant activity in NIH/OlaHsd mouse assessed as increase in ovalbumin specific […] associated IgG1 production in sera at 0.30 micromol administered subcutaneously on day 1 and as booster dose on day 21 with ovalbumin loaded neutral liposomes and measured 1 week post booster dose by ELISA; assay type: functional, organism-based; settings: dose 0.3 µmol, time 28.0 day
In short: (§2)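 Groups of 5 female NIH/OlaHsd mice, 2.0–2.5 months old, immunized with ovalbumin-loaded neutral liposomes (10 μg ovalbumin per dose) containing 0.30 μmol adjuvant per dose, plus one booster dose. Serum ovalbumin-specific IgG, IgG1 and IgG2a measured 1 week after the booster. Mean ± SEM of 5 mice.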

[5] = test system: K562; experiment: Cytotoxicity against human K562 cells cocultured with human PBMC cells assessed as inhibition of cell proliferation at 100 nM incubated with PBMC cells for 18 hrs followed by co-incubation with K562 cells for 4 hrs by SYTOX blue staining based flow cytometric analysis; assay type: functional
In short: (§3)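 Effector cells are freshly Ficoll-isolated human PBMCs, 4 × 10^5 per well, pretreated 18 h with compound or 0.1% DMSO. CFSE-labelled K562 or MEC1 targets, 1 × 10^4 per well, are then added at 40:1 effector:target ratio and co-incubated 4 h at 37 °C. Dead targets are CFSE+/Sytox blue+ by flow cytometry. Results are relative to vehicle. Duplicates; three (MEC1) or four (K562) independent experiments. One-way ANOVA with Dunnett.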

[6] = test system: Mus musculus; experiment: Immuno-adjuvant activity in NIH/OlaHsd mouse assessed as increase in ovalbumin specific […] associated IgG2a production in sera at 0.30 micromol administered subcutaneously on day 1 and as booster dose on day 21 with ovalbumin loaded neutral liposomes and measured 1 week post booster dose by ELISA; assay type: functional, organism-based; settings: dose 0.3 µmol, time 28.0 day; in short: as §2
[7] = test system: K562; experiment: Cytotoxicity against human K562 cells cocultured with human PBMC cells assessed as inhibition of cell proliferation at 1 uM incubated with PBMC cells for 18 hrs followed by co-incubation with K562 cells for 4 hrs by SYTOX blue staining based flow cytometric analysis; assay type: functional; in short: as §3
[8] = test system: PBMC; experiment: Immunostimulatory activity in human PBMC cells assessed as increase in LPS-induced IL-1beta production at 2 uM incubated for 18 hrs by flow cytometry analysis; assay type: functional, cell-based; in short: as §1
[9] = test system: PBMC; experiment: Immunostimulatory activity in human PBMC cells assessed as increase in LPS-induced IL-8 production at 2 uM incubated for 18 hrs by flow cytometry analysis; assay type: functional, cell-based; in short: as §1
[10] = test system: MEC1; experiment: Cytotoxicity against human MEC-1 cells cocultured with human PBMC cells assessed as inhibition of cell proliferation at 100 nM incubated with PBMC cells for 18 hrs followed by co-incubation with MEC-1 cells for 4 hrs by SYTOX blue staining based flow cytometric analysis; assay type: functional; in short: as §3

Measured: Activity

CCCCCCCCCCCCCCCCCC(=O)Oc1ccc(/C=C/C(=O)NCC(=O)N[C@H](C(=O)N[C@H](CCC(=O)OCC)C(=O)OCC)C(C)C)cc1OC
inactive: [1] | [2] | [5] | [10]
active: all other assays above
